Published values gathered from unrelated publications.
Compare with care: the assays were run in different laboratories.
Target: Macrophage-stimulating protein receptor (MST1R, Homo sapiens, UniProt Q04912)

Structure (SMILES) | observed | technique | tested at | remaining binding [%]
CN(C)c1nccc(-c2cnn3ncccc23)n1 | binding | – | 1 µM | 100
O=C(NCC1CCOCC1)c1n[nH]cc1NC(=O)c1c(F)cccc1F | binding | competition with immobilised ligand | 1 µM | 100
C[C@@H]1CCN(c2nccc(-c3cnn4ncccc34)n2)C1 | binding | – | 1 µM | 100
CS(=O)(=O)c1cc(C2(NC(=O)c3cncc4c3cnn4-c3ccc(F)cc3)CC2)ccn1 | cell-free assay | competition with immobilised ligand | 1 µM | 83
O=C(NCCCN1CCOCC1)c1ccc(Nc2nccc(-c3cc4ccccc4s3)n2)cc1 | binding | competition with immobilised ligand | 1 µM | 100
CC1CCCN1c1nccc(-c2cnn3ncccc23)n1 (stereo not drawn) | binding | – | 1 µM | 100
COc1ncc2cc3ccccc3nc2c1C#N | cell-free assay | competition with immobilised ligand | 5 µM | 100
O=C(NCCCN1CCOCC1)c1ccc(Nc2ncc(Cl)c(-c3ccc(Cl)s3)n2)cc1 | binding | competition with immobilised ligand | 1 µM | 67
c1ccc(N2CCN(Cc3nc4ccccc4[nH]3)CC2)nc1 | cell-free assay | competition with immobilised ligand | 1 µM | 100
FC(F)(F)Oc1cccc(-c2cnc3ccc(-c4ccncc4)nn23)c1 | cell-free assay | competition with immobilised ligand | 5 µM | 79
N[C@@H]1CCN(c2nccc(-c3cnn4ncccc34)n2)C1 | binding | – | 1 µM | 100
C[C@@]1(Cc2ccc(C#N)cc2)C(=O)N(c2cc(Cl)cc(Cl)c2)c2ncc(C(=O)NC3(c4nc(C5CCC5)no4)CC3)n21 | cell-free assay | competition with immobilised ligand | 1 µM | 100
CN(C)c1nccc(-c2cnc3ncccn23)n1 | binding | – | 1 µM | 98
Cc1c[nH]c2nccc(Oc3c(F)cc(Nc4cc(Cl)nc(N)n4)cc3F)c12 | cell-free assay | competition with immobilised ligand | 0.1 µM | 74
F[C@@H]1CCN(c2nccc(-c3cnn4ncccc34)n2)C1 | binding | – | 1 µM | 100
COc1cnc(Nc2cccc(S(N)(=O)=O)c2)nc1N1CCN(c2ccccc2)CC1 | binding | competition with immobilised ligand | 1 µM | 99
C=CC(=O)N1CCC(C(=O)NCC(=O)N2CCN(c3nc(-c4cnc(N)nc4C(F)F)nc(N4CCOCC4)n3)CC2)CC1 | binding | competition with immobilised ligand | 1 µM | 100
O=C(O)[C@H]1[C@H](Cn2nnc3ccccc3c2=O)CC[C@@H]1C(=O)c1ccc(OCCC2CCOCC2)cc1 | cell-free assay | competition with immobilised ligand | 1 µM | 96
O=C(c1ccc(Nc2ncc(Cl)c(-c3cc4ccccc4s3)n2)cc1)N1CCC(N2CCCC2)CC1 | binding | competition with immobilised ligand | 1 µM | 56
c1cncc(-c2cccc(Nc3nccc(NC4CCCCC4)n3)c2)c1 | binding | competition with immobilised ligand | 10 µM | 78
C[C@@H]1CN(c2cc(-c3n[nH]c4ccc(OC5(C)CC5)cc34)ncn2)C[C@H](C)O1 | cell-free assay | competition with immobilised ligand | 0.1 µM | 100
